Structures are written as SMILES.

The series in a line: Toxicity liver stage against HepG2, at 10uM. It counts as cell-based. Details: test concentration 10 uM, cell line HepG2-A16-CD81EGFP. Particulars: human, HepG2-A16-CD81EGFP cells; read-out: INHIBITION
In short, it runs like this: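 Uninfected HepG2-A16-CD81EGFP cells, 3 × 10^3 per well, 1536-well, plated on prespotted compound at 10 μM final, parasite-free screening media added to match infected plates; puromycin 10 μM positive, DMSO 0.5% negative; run in parallel with 48 h PbLuc assay at 37 °C, 5% CO2; viability by CellTiter-Glo luminescence, normalized to controls.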
Take `O=C(NCC1CC1)C1=NOC2(CCN(Cc3ccc(Cl)c(F)c3)C2)C1` (configuration not stated): the cytotoxicity at 10 µM was determined as 13.5%.

For `COC(=O)c1sccc1S(=O)(=O)N1CCC(Oc2ncccc2Cl)CC1`, the cytotoxicity at 10 µM was -16.8%. Under `CCn1ccc(NC(=O)CCc2c(C)nn(C)c2C)n1` stands 4.01%; under `CN1CCCC(Cc2cc(N(C)C)ncn2)C1` (configuration not stated), 11.1%. For `Cc1nn(C)cc1-c1cc(C(=O)N2CCc3ncc(Cl)cc3C2)no1`, the cytotoxicity at 10 µM is 1.18%. Consider `Cc1cnc2cc(C3CCN(C(=O)c4ccncc4)CC3)[nH]c2n1`, for which the cytotoxicity at 10 µM was -22.1%. Regarding `COCc1nc(C2CCN(Cc3ncc[nH]3)CC2)no1`, the cytotoxicity at 10 µM is -23.1%. Under `CN(C)C(=O)CN1CCCCC1c1nc(N)ncc1-c1ccc(Cl)cc1` (configuration not stated) stands -14.9%; under `CCCNC(=O)c1cncc(CC2CCCN(C)C2)c1` (configuration not stated), -16%. As to `O=C(NCCO)C1(Cc2cc(-c3ccc(F)cc3F)no2)CCOCC1`, the cytotoxicity at 10 µM came to 0.333%.

`Cc1ccc(S(=O)(=O)N2C[C@H]3C[C@H](NC(=O)c4ccn(C)n4)[C@H]3C2)cc1`: the cytotoxicity at 10 µM was -1.11%. On to `CNc1cncc(C2CCCN2Cc2ccccc2OCC(=O)O)n1` (configuration not stated), for which the cytotoxicity at 10 µM was -0.105%. `O=C(Cc1cccc(F)c1F)NS(=O)(=O)c1ccc(Cl)cn1`: the cytotoxicity at 10 µM came out at 0.545%. Regarding `CNc1nc(CS(=O)(=O)c2ccccc2)cs1`, the cytotoxicity at 10 µM was 13%. For `COc1cc(OC)cc(-c2noc(CN)n2)c1`, the cytotoxicity at 10 µM came to 20.6%. On to `Cc1ccc(CN(C)C(=O)CNC(C)(C)c2noc(C(C)(C)C)n2)o1`, for which the cytotoxicity at 10 µM turned out to be 2.43%. Under `Cc1ncccc1C(=O)Nc1cccc(Cn2ccccc2=O)c1` stands 3.06%; under `COc1ccc(CCN2CCCC(n3cncn3)C2)cc1` (configuration not stated), -6.2%; under `CSCC(C)N(C)C(=O)CN1CCN(c2ccccn2)CC1` (configuration not stated), -7.59%.

Turning to `O=C(CN1CCCNC1=O)N(Cc1ccccc1)CC(F)F`, the cytotoxicity at 10 µM was determined as 5.9%. In the case of `Cc1ccc(C(=O)NCc2ccnc(N3CCN(C)CC3)c2)cn1` it was -2.07%; in that of `CN(C)C(=O)C1SCCc2ccccc21` (configuration not stated), 1.81%; in that of `O=C(Cn1cc(C2CC2)nn1)N(Cc1ccco1)CC1CCCO1` (configuration not stated), 0.0636%. With `O=S(=O)(Cc1ccon1)N1CCN(c2ccncc2Cl)CC1`, the cytotoxicity at 10 µM was -4.96%. On to `CS(=O)(=O)NCC1CCCCN1Cc1cccc(C#N)c1` (configuration not stated), for which the cytotoxicity at 10 µM turned out to be 0.528%.

As to `Cc1ccc(N2CCCN(C(=O)c3cccc4c3ccn4C)CC2)nn1`, the cytotoxicity at 10 µM is 0.983%. For `Cc1cnn(CCNCc2cc(C)no2)c1`, the cytotoxicity at 10 µM turned out to be 8.77%. For `CC1CN(S(=O)(=O)c2cc(S(C)(=O)=O)ccc2Br)c2cccnc2O1` (configuration not stated), the cytotoxicity at 10 µM was -0.346%. In the case of `Cc1oc(NC(=O)C(C)N2CCN(C(C)(C)CO)CC2)c(C#N)c1C` (configuration not stated), the cytotoxicity at 10 µM was -3.62%.

Regarding `CC(CC(=O)Nc1ncn(CC(=O)NCc2ccccc2)n1)C1CC1` (configuration not stated), the cytotoxicity at 10 µM was found to be 7.12%.

In the case of `Cc1nc(C)n(CC2CCCN2CC(=O)Nc2nncs2)n1` (configuration not stated), the cytotoxicity at 10 µM was found to be 14.3%. Regarding `Cc1cccc(NC(=O)CN(C)C(=O)c2scnc2C)n1`, the cytotoxicity at 10 µM was -3.79%. Take `Cc1cc(F)ccc1NC(=O)NCC(C)N1CCOCC1` (configuration not stated): the cytotoxicity at 10 µM was -4.1%. On to `CCN(CCC(F)(F)F)S(=O)(=O)c1cccc(F)c1C#N`, for which the cytotoxicity at 10 µM is -3.77%.

Regarding `CC(C)(C)c1ncc(CNc2ccn(CCc3ccncc3)n2)s1`, the cytotoxicity at 10 µM came out at 26.1%. Under `Cc1nnc(C(NS(=O)(=O)c2cc(C)c(F)cc2F)C(C)C)[nH]1` (configuration not stated) stands -6.04%. As to `Cc1nc(NC(=O)NCc2nc3cccc(C)c3n2C)oc1C`, the cytotoxicity at 10 µM was -6.71%. On to `CN(Cc1ccccc1)CC(C)(C)NC(=O)c1ccon1`, for which the cytotoxicity at 10 µM came to 13%.

With `C=C(C)CN(CC)Cc1nc(CC)no1`, the cytotoxicity at 10 µM turned out to be 12.6%.

Consider `CCN1CCN(c2ccc(C(=O)NCCn3ccnc3)cc2F)CC1`, for which the cytotoxicity at 10 µM worked out at 10.8%. Regarding `CCCC1(CNCc2ncc[nH]2)CCC1`, the cytotoxicity at 10 µM stood at 2.24%.

For `Cc1nnc(NC(=O)CN(C)CC2CCCN2c2cccnn2)s1` (configuration not stated), the cytotoxicity at 10 µM was -15%. As to `N#CCCN(C(=O)CN1CCCC1Cc1ccccc1)c1ccccc1` (configuration not stated), the cytotoxicity at 10 µM was -20.7%. With `CCOCCN1CCN(Cc2nc(C3CC3)no2)CC1CC` (configuration not stated), the cytotoxicity at 10 µM was -5.75%. `COc1cc(NC(=O)c2ccccc2F)c(C(=O)N(C)C)cc1OC`: the cytotoxicity at 10 µM is -14.8%. As for `COc1ccc(NC(C)C(=O)NCCc2cccs2)cc1F` (configuration not stated), the cytotoxicity at 10 µM was -13.5%. Turning to `O=C(c1ccccc1)N1CC[C@H]2C[C@@H](c3nnc(C4CC4)o3)O[C@@H]2C1`, the cytotoxicity at 10 µM is -99.2%. As to `O=C(c1ccccc1)N1CC[C@H]2C[C@H](c3nnc(C4CC4)o3)O[C@@H]2C1`, the cytotoxicity at 10 µM is -102%.

With `CNC(=O)[C@@]12CCO[C@@H]1CCN(S(=O)(=O)c1cccc(C)c1)C2`, the cytotoxicity at 10 µM was -1.8%. In the case of `COc1ccccc1N1CCC(N2CCOCC(CO)C2)CC1` (configuration not stated) it was -6.85%; in that of `Cc1ccccc1Oc1ncccc1CNC(=O)Cn1cccnc1=O`, -16.8%; in that of `CC(C)NC(=O)N1CCCC(Cn2cc(-c3ccc(F)cc3)nn2)C1` (configuration not stated), 12.5%. Take `CCn1c(C2CCN(C(=O)COCC(F)(F)C(F)F)CC2)n[nH]c1=O`: the cytotoxicity at 10 µM was -55%. Take `CC(C)[C@]1(O)CN(C(=O)C2(Cn3cccn3)CC2)C[C@H]1C`: the cytotoxicity at 10 µM turned out to be 1.79%. On to `Cc1nc(O)cc(C2CCCN(C(=O)COCc3ccccc3)C2)n1` (configuration not stated), for which the cytotoxicity at 10 µM was -11%. Turning to `O=C(Cc1ccccn1)N1CCC2(CC1)[C@H](O)C[C@@H]2O`, the cytotoxicity at 10 µM is -2.34%. In the case of `Cn1cc(CN2CCCC(CCc3ccc(F)c(F)c3)C2)cn1` (configuration not stated) it was -6.6%; in that of `Nc1nc2c(c(NCc3cnc4c(c3)CCC4)n1)CCNC2`, 1.98%. `CCNc1ccnc(NCC2(N(C)C)CCOCC2)n1`: the cytotoxicity at 10 µM is -0.686%. In the case of `Cc1ccc(-c2nnc(CCC(=O)NCc3cn(C)nc3C)o2)s1` it was -1.31%; in that of `CCOCCC(=O)N(C)Cc1noc(C(C)C)n1`, 6.13%; in that of `CNS(=O)(=O)Cc1ccc(CNC(=O)c2ccccn2)cc1`, -0.945%.

Regarding `Cc1oc(C(=O)O)cc1S(=O)(=O)Nc1cc(Br)ccc1Cl`, the cytotoxicity at 10 µM turned out to be 0.386%.

As for `Cc1noc(Cl)c1CCC(=O)N1CCN(CC(C)(C)O)CC1`, the cytotoxicity at 10 µM is 1.61%. `Cc1nc(C)c(C(=O)NCCNc2ncccn2)s1`: the cytotoxicity at 10 µM was -3.65%. Take `O=C(c1csc(-c2ccccn2)n1)N1CCCC1Cn1cccn1` (configuration not stated): the cytotoxicity at 10 µM was -3.69%.

On to `c1ccc(-c2nc(CNC3CCc4ncnn4C3)cs2)cc1` (configuration not stated), for which the cytotoxicity at 10 µM is -6.19%. Take `CC(C)c1nnc2n1CCN(Cc1ncc(-c3ccccc3)o1)C2`: the cytotoxicity at 10 µM was -12.8%. Consider `N#Cc1ccc(N2CCCN(C(=O)CC3CCCO3)CC2)cc1` (configuration not stated), for which the cytotoxicity at 10 µM was -4.69%. For the molecule `Cc1c[nH]cc1C(=O)N1CCN(CCc2cccs2)CC1`, the cytotoxicity at 10 µM is -6.8%.

As to `Cc1cc(C)c(CNC(=O)NCC2CCCO2)c(=O)[nH]1` (configuration not stated), the cytotoxicity at 10 µM is -3.76%. Under `Cc1ccc(C)c(OC2CCN(C(=O)c3ccc(O)nc3)CC2)c1` stands 3.23%; under `CN1CCN(C2CCN(CC(=O)NCC(F)(F)F)CC2)C1=O`, -9.78%. Regarding `CN(C)CC1CN(c2cnc3ccccc3n2)CCO1` (configuration not stated), the cytotoxicity at 10 µM was -9.93%.

Turning to `CN(Cc1ccc(F)cc1)C(=O)NCc1nnc2n1CCCCC2`, the cytotoxicity at 10 µM is -10.1%. In the case of `Cc1ccc(C(N)c2cccc(S(C)(=O)=O)c2)cc1` (configuration not stated), the cytotoxicity at 10 µM was 3.18%. With `CCN(Cc1nc2c(cnn2C)c(=O)[nH]1)c1ccc(OC)c(OC)c1`, the cytotoxicity at 10 µM came out at 2.31%. Regarding `CC(O)CN1CCC(CNCc2cccc(OC(C)C)c2)CC1` (configuration not stated), the cytotoxicity at 10 µM was -8.16%. Turning to `CC(C)NC(=O)Nc1ccc(CNCc2cccc(OC(F)F)c2)cc1`, the cytotoxicity at 10 µM was -7.96%. Turning to `Cc1cnn(CC2CCCN2CC(=O)Nc2cc(C)nn2C)c1` (configuration not stated), the cytotoxicity at 10 µM was -20.1%. As to `Cc1nn(C)c(N2CCOCC2)c1CNCc1ccnc(N(C)C)c1`, the cytotoxicity at 10 µM stood at 1.97%. Under `CC(CN1CCOCC1)OC(=O)c1ccccc1I` (configuration not stated) stands -6.37%; under `O=C(NC[C@]12COC[C@H]1CN(C1CCOCC1)C2)c1ccco1`, -3.99%. In the case of `CS(=O)(=O)NCc1cnc2n1CCN(Cc1ccco1)CC2` it was -4.31%. Under `CN(C)C(=O)CC1CC2(CCN(c3ncccn3)CC2)c2ccccc21` (configuration not stated) stands -16.7%.

In the case of `Cn1ccnc1CN1CCN2C[C@H](Oc3cccc(F)c3)C[C@H]2C1`, the cytotoxicity at 10 µM is 13.6%. For the molecule `c1ccc(N2CCC3(COCCN(c4ncccn4)C3)C2)nc1` (configuration not stated), the cytotoxicity at 10 µM stood at 2.78%. Consider `Cc1ccc2c(c1)CCC21CCN(C(=O)CN(C)C)CC1`, for which the cytotoxicity at 10 µM was -6.25%. `CCO[C@H]1CN(CC2CCOCC2)[C@@H]2CCCO[C@H]12`: the cytotoxicity at 10 µM is -109%. As for `c1cncc(OCc2noc3c2CN(Cc2ccco2)CC3)c1`, the cytotoxicity at 10 µM turned out to be 1.71%. Under `NCC1CCC2(CCN(C(=O)c3ccccn3)CC2)CO1` (configuration not stated) stands -111%. On to `N#Cc1ccc(NC(=O)C2CSCN2)cc1` (configuration not stated), for which the cytotoxicity at 10 µM stood at 2.62%. Consider `CCOC[C@]12COC[C@H]1CN(Cc1ccc3c(c1)OCO3)C2`, for which the cytotoxicity at 10 µM was -119%.

As to `CC(=O)N1CCO[C@@H]2CN(Cc3ccccc3Cl)C[C@@H]2C1`, the cytotoxicity at 10 µM was -110%. Regarding `CCn1ncc2c1C(COC)N(C(=O)c1cscn1)CC2` (configuration not stated), the cytotoxicity at 10 µM was -98.1%.

With `CCc1c(C)[nH]c2cc(C3CCN(Cc4ccncc4C)C3)nn2c1=O` (configuration not stated), the cytotoxicity at 10 µM is -14.1%. For `CC(C)=CCN1C[C@@H]2CC[C@H]1CN(Cc1cc(=O)[nH]c(=O)[nH]1)C2`, the cytotoxicity at 10 µM is -17.3%.

Values taken from ChEMBL document CHEMBL4513216, “Probing the Open Global Health Chemical Diversity Library for Multistage-Active Starting Points for Next-Generation Antimalarials” (ACS Infect Dis, 2020).
